Source: PubChem
FLuc act counter: FLuc activators, initial screening, artefact control for FLuc-dependent activation tests, biochemical, ATPlite luminescence; Luciferin 4-monooxygenase (Photinus pyralis), P08659; activation factor at 10 µM; ATPlite luciferase biochemical, 10 min; 0 = ATP-free wells, 1 = DMSO control; AID 1027, 2008; 200,000 tested, under 10 active;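 active = luciferase activation factor, scaled between plate controls, of at least 2 with compound at 10 µM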
Target sequence (P08659 whole entry, looked up): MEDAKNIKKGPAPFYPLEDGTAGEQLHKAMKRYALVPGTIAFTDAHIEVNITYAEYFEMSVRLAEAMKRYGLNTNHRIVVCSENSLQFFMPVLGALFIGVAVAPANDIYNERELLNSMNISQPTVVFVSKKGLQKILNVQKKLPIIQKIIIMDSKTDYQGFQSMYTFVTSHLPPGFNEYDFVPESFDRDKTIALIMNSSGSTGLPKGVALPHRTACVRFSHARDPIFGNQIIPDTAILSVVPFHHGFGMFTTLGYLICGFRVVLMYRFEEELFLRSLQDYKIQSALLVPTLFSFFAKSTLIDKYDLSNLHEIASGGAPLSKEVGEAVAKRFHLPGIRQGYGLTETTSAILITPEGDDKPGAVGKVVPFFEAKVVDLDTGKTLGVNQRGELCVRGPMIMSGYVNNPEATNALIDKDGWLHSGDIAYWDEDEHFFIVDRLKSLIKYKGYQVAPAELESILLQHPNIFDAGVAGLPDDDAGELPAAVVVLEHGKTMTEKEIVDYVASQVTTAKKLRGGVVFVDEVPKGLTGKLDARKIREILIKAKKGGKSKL
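System: Luciferase/luciferin detection reagent, cell-free biochemical luciferase assay | Medium: PBS buffer for ATP | Dosing: Test compounds dosed from 2 mM stocks in 100% DMSO | Timing: 10 min at ambient temperature | Signal: Luminescence measurement of luciferase light output | Evaluation: Luciferase activation, seen as luminescence increase over controls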
C8 TRAIL sens: viability loss with TRAIL in NB7+C8 cells, primary screen, TRAIL sensitizer project, cell-based, ATPlite luminescence; AID 624354, 2012; hit rate 1% among 360,000; inhibition (viability loss, TRAIL sensitization), % at 10 µM;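 active = compounds causing at least 50% loss of cell viability in the single-dose screen, relative to plate controls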
FLuc inh counter: firefly luciferase enzyme inhibitors, primary screen, artefact control for luciferase-based inhibitor screens, biochemical, luminescence, ATPLite; hit rate 1.5% among 200,000; 10 min; AID 1006, 2008; Luciferin 4-monooxygenase (Photinus pyralis), P08659; inhibition, % at 10 µM;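 active = inhibition above about 50% when tested at 10 µM, limit read from the data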
PPC-1+TRAIL kill: compounds killing PPC-1 cancer cells with TRAIL present, primary screen, TRAIL potentiator project, ATPLite luminescence, uHTS; PPC-1 cells + TRAIL, ATPLite viability luminescence; cell killing (% activity), % at 4 µM or 5 µM; hit rate 0.41% among 220,000;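 active = cell killing above 50% in the first pass at 4 µM, then a duplicate retest at 5 µM averaging 50% or more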;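 note: plate controls were cells with TRAIL plus DMSO for no effect and medium-only wells lacking cells for full effect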
PPC1 cytotox: cytotoxicity in PPC-1 cells, confirmation, cytotoxicity control for TRAIL apoptosis potentiator project, cell-based, ATP content luminescence. shares compounds with PPC-1+TRAIL kill. PPC-1 viability, ATPlite luminescence, overnight. cytotoxicity, % at 5 µM. hit rate 50% among 1,200. AID 1447, 2008;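 active = reconfirmed compounds whose average cytotoxicity reaches 50% or more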;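 note: 0% = DMSO-treated cells and 100% = wells holding medium but no cells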
Starred values were filed as active, the others as inactive; nt = no result shown. In the library only some 1.5% were active in any assay of this set; here they are far more common.

SMILES	FLuc act counter	C8 TRAIL sens	FLuc inh counter	PPC-1+TRAIL kill	PPC1 cytotox
Cc1cccc(NC(=S)NNC(=O)c2cccc([N+](=O)[O-])c2)c1	nt	4	nt	-4	nt
CN(c1ccccc1)S(=O)(=O)c1cccc(NC(=O)c2cc3ccccc3oc2=O)c1	nt	-11	nt	2	nt
Cc1ccc(/C=N/NC(=O)c2ccc3c(c2)OCCO3)s1	nt	30	nt	37	43
C=CCn1c(SCC(=O)NC(=O)NCCC)nnc1C1CCCCC1	1	-8	4	-1	3
N/C(=N\OC(=O)c1ccc(Cl)c(Cl)c1)c1ccccn1	0.5	66*	46	7	18
CCC1SC2=NC(C)=C(C(=O)OCCOC)C(c3ccc(C(=O)OC)cc3)N2C1=O (configuration not stated)	1	-10	-4	11	nt
Nc1ccc(-c2nc3ccc(N)cc3s2)cc1	nt	84*	nt	82*	80*
CCCCC1(C(=O)OC)NC(c2ccc(O)cc2)C2C(=O)N(c3ccccc3)C(=O)C21 (configuration not stated)	nt	13	nt	nt	nt
COc1ccccc1CNC(=O)CN(C)Cc1ccc(SC)cc1	nt	-6	nt	nt	nt
Cc1nc2ccc(NC(=O)COc3ccccc3)cc2s1	1	17	-2	1	2
Cc1ccc(-c2cc3nc(C)cc(NCc4ccco4)n3n2)cc1	0.3	63*	68*	14	20
COc1ccc(N2CCN(Cc3nc4cc(Cl)ccc4c(=O)[nH]3)CC2)cc1	1	-5	-5	0	6
CCOc1ccc(-c2cc(C(=O)N3CCN(C)CC3)c3ccccc3n2)cc1	0.2	75*	83*	72*	67*
CCN(CC)C(=O)c1c(Cl)nc(C)c([N+](=O)[O-])c1C	1.1	-3	-6	3	nt
Cc1ccc(Sc2ncnc3onc(C)c23)c(C)c1	1.1	-2	-6	-1	8
CC(=O)c1ccc(NC(=O)COc2ccc3c(c2)OCO3)cc1	1	-1	-3	24	nt
Cc1cc(C(=O)COC(=O)c2cccn2C)c(C)n1Cc1ccco1	0.2	63*	80*	38	24
Cc1occc1C(=O)O/N=C(\N)c1ccccc1	nt	70*	nt	57*	55*
Cc1ccc(/C=N/Nc2ccc3ccccc3n2)o1	0.1	65*	87*	52*	58*
Cc1cccc(-n2cccc2)c1C#N	1.1	-3	-11	18	9
Cc1ccc(-c2ccc(CCC(=O)O)n2Cc2ccco2)cc1	1	-2	0	15	nt
CCOc1ccc(-c2ccc(SC)nn2)cc1	0	92*	96*	91*	91*
CCOc1ccccc1N1CCN(C(=O)C2c3ccccc3Oc3ccccc32)CC1	1.1	14	-9	3	-7
CC(C)OC(=O)Nc1ccc2c(c1)N(C(=O)N1CCN(C)CC1)c1ccccc1CC2	nt	79*	nt	74*	74*
O=C(CCSc1ccc(Cl)cc1)N1CCOCC1	1	-6	0	7	nt
SMILES	FLuc act counter	C8 TRAIL sens	FLuc inh counter	PPC-1+TRAIL kill	PPC1 cytotox
Cc1cnc(NC(=O)c2ccc(OCC3CCCO3)cc2)s1 (configuration not stated)	0	87*	95*	83*	86*
O=C(OCc1nc2ccsc2c(=O)[nH]1)c1ccc(Cl)s1	nt	1	nt	nt	nt
O=C(Nc1ccc(N2CCCCC2)cc1)c1ccccc1	0.1	74*	88*	66*	61*
Cc1ccc(NC(=O)c2ccc(OC(=O)c3ccco3)cc2)cc1	1	34	-2	30	35
Cc1c(Cl)ccc2c(C(=O)O)cc(-c3ccccc3)nc12	nt	35	nt	16	23
Cc1cc(N)n2ncc(-c3ccc(F)cc3)c2n1	0.9	7	7	22	nt
CNc1nc(N/N=C/c2cc3c(cc2[N+](=O)[O-])OCO3)nc(Nc2ccccc2)n1	1	-6	0	26	nt
Cc1cc(N/N=C/c2ccc(O)cc2O)c2ccccc2n1	nt	-7	nt	nt	nt
CCCn1nnc(NC(=O)c2ccc(OC)cc2)n1	0.9	7	13	8	nt
COCC(C)NCC(=O)NC(C)CCc1ccccc1 (configuration not stated)	1	-2	-1	24	nt
O=C(Nc1cccc(Cl)c1)Nc1ccccc1C(=O)O	nt	22	nt	21	nt
